Data on four compounds can be found in ChEMBL document CHEMBL1212783, “Cellular pharmacology of the anti-hepatitis B virus agent beta-L-2',3'-didehydro-2',3'-dideoxy-N4-hydroxycytidine: relevance for activation in HepG2 cells” (Antimicrob Agents Chemother, 2010).

Series [1] relates to Hepatitis B virus. The series can be described thus: Antiviral activity against HBV infected in human HepG2(2.2.15) cells. As to conditions: read-out: ED50 (the source's name). The series is classed as functional.
In series [2] the test system is HepG2. As to the kind of experiment: Drug metabolism in human HepG2 cells assessed as compound monophosphate level per 10^6 cells at 2 uM after 12 hrs by reversed-phase HPLC analysis. The class given is ADME, cell-based. The settings on record: hepg2, 12 h. In short, it runs like this:
(§1)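 HepG2 cells were grown in DMEM with 10% FBS and 1 mM pyruvate at 37°C, 5% CO2. They were seeded at 2.5 × 10^6/well and exposed after adherence to 2 or 10 μM [3H]-labelled nucleoside (440 or 1,000 dpm/pmol) for 6–24 h. Cells were washed in ice-cold PBS, trypsinized and counted (viability >95%). Metabolites were extracted twice in 60% methanol at −20°C for 16 h. Extracts were separated by ion-pair reverse-phase C18 HPLC and counted by fraction scintillation. Phosphates were identified by UV spectra, a triphosphate standard and alkaline phosphatase digestion.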

In series [3] the test system is HepG2. As to the kind of experiment: Drug metabolism in human HepG2 cells assessed as compound monophosphate level per 10^6 cells at 10 uM after 12 hrs by reversed-phase HPLC analysis. The series is classed as ADME, cell-based. As to conditions: hepg2, 12 h. The essentials:
as §1

The test system of series [4] is HepG2. As to the kind of experiment: Drug metabolism in human HepG2 cells assessed as compound monophosphate level per 10^6 cells at 2 uM after 18 hrs by reversed-phase HPLC analysis. The class given is ADME, cell-based. As to conditions: hepg2, 18 h. The essentials:
as §1

Series [5] deals with HepG2. As to the kind of experiment: Drug metabolism in human HepG2 cells assessed as compound monophosphate level per 10^6 cells at 10 uM after 18 hrs by reversed-phase HPLC analysis. The class given is ADME, cell-based. As to conditions: hepg2, 18 h. The essentials:
as §1

The test system of series [6] is HepG2. The series can be described thus: Drug metabolism in human HepG2 cells assessed as compound monophosphate level per 10^6 cells at 2 uM after 24 hrs by reversed-phase HPLC analysis. The class given is ADME, cell-based. As to conditions: hepg2, 24 h. The essentials: as §1
The test system of series [7] is HepG2. The series can be described thus: Drug metabolism in human HepG2 cells assessed as compound monophosphate level per 10^6 cells at 10 uM after 24 hrs by reversed-phase HPLC analysis. The series is classed as ADME, cell-based. The settings on record: hepg2, 24 h. The essentials: as §1
Series [8] deals with HepG2. The series can be described thus: Drug metabolism in human HepG2 cells assessed as compound monophosphate level per 10^6 cells at 2 uM after 6 hrs by reversed-phase HPLC analysis. The series is classed as ADME, cell-based. The settings on record: hepg2, 6 h. In short, it runs like this:
as §1

For series [9], the system named is HepG2. As to the kind of experiment: Drug metabolism in human HepG2 cells assessed as compound monophosphate level per 10^6 cells at 10 uM after 6 hrs by reversed-phase HPLC analysis. The series is classed as ADME, cell-based. As to conditions: hepg2, 6 h. In short, it runs like this: as §1
Series [10] has as its system HepG2. The series can be described thus: Drug metabolism in human HepG2 cells assessed as compound diphosphate level per 10^6 cells at 2 uM after 6 hrs by reversed-phase HPLC analysis. The series is classed as ADME, cell-based. The settings on record: hepg2, 6 h. The essentials:
as §1

The subject of series [11] is HepG2. As to the kind of experiment: Drug metabolism in human HepG2 cells assessed as compound diphosphate level per 10^6 cells at 10 uM after 6 hrs by reversed-phase HPLC analysis. The series is classed as ADME, cell-based. The settings on record: hepg2, 6 h. In short, it runs like this: as §1
Series [12] concerns HepG2. The series can be described thus: Drug metabolism in human HepG2 cells assessed as compound diphosphate level per 10^6 cells at 2 uM after 12 hrs by reversed-phase HPLC analysis. The class given is ADME, cell-based. The settings on record: hepg2, 12 h. The essentials: as §1
In series [13] the test system is HepG2. The series can be described thus: Drug metabolism in human HepG2 cells assessed as compound diphosphate level per 10^6 cells at 10 uM after 12 hrs by reversed-phase HPLC analysis. The class given is ADME, cell-based. The settings on record: hepg2, 12 h. The essentials: as §1
For series [14], the system named is HepG2. As to the kind of experiment: Drug metabolism in human HepG2 cells assessed as compound diphosphate level per 10^6 cells at 2 uM after 18 hrs by reversed-phase HPLC analysis. The series is classed as ADME, cell-based. The settings on record: hepg2, 18 h. In short, it runs like this:
as §1

Series [15] has as its system HepG2. As to the kind of experiment: Drug metabolism in human HepG2 cells assessed as compound diphosphate level per 10^6 cells at 2 uM after 24 hrs by reversed-phase HPLC analysis. The class given is ADME, cell-based. As to conditions: hepg2, 24 h. The essentials: as §1
Series [16] has as its system HepG2. As to the kind of experiment: Drug metabolism in human HepG2 cells assessed as compound diphosphate level per 10^6 cells at 10 uM after 24 hrs by reversed-phase HPLC analysis. The series is classed as ADME, cell-based. The settings on record: hepg2, 24 h. In short, it runs like this: as §1
Series [17] deals with HepG2. As to the kind of experiment: Drug metabolism in human HepG2 cells assessed as compound triphosphate level per 10^6 cells at 2 uM after 6 hrs by reversed-phase HPLC analysis. The series is classed as ADME, cell-based. The settings on record: hepg2, 6 h. In short, it runs like this:
as §1

The test system of series [18] is HepG2. As to the kind of experiment: Drug metabolism in human HepG2 cells assessed as compound triphosphate level per 10^6 cells at 10 uM after 6 hrs by reversed-phase HPLC analysis. The class given is ADME, cell-based. The settings on record: hepg2, 6 h. In short, it runs like this: as §1
For series [19], the system named is HepG2. The series can be described thus: Drug metabolism in human HepG2 cells assessed as compound triphosphate level per 10^6 cells at 2 uM after 12 hrs by reversed-phase HPLC analysis. The class given is ADME, cell-based. As to conditions: hepg2, 12 h. The essentials: as §1
In series [20] the test system is HepG2. As to the kind of experiment: Drug metabolism in human HepG2 cells assessed as compound triphosphate level per 10^6 cells at 10 uM after 12 hrs by reversed-phase HPLC analysis. The series is classed as ADME, cell-based. As to conditions: hepg2, 12 h. The essentials:
as §1

For series [21], the system named is HepG2. The series can be described thus: Drug metabolism in human HepG2 cells assessed as compound triphosphate level per 10^6 cells at 2 uM after 18 hrs by reversed-phase HPLC analysis. The settings on record: hepg2, 18 h. The class given is ADME, cell-based. The essentials: as §1
In series [22] the test system is HepG2. The series can be described thus: Drug metabolism in human HepG2 cells assessed as compound triphosphate level per 10^6 cells at 10 uM after 18 hrs by reversed-phase HPLC analysis. The series is classed as ADME, cell-based. As to conditions: hepg2, 18 h. The essentials:
as §1

Series [23] has as its system HepG2. As to the kind of experiment: Drug metabolism in human HepG2 cells assessed as compound triphosphate level per 10^6 cells at 2 uM after 24 hrs by reversed-phase HPLC analysis. The class given is ADME, cell-based. The settings on record: hepg2, 24 h. The essentials:
as §1

The test system of series [24] is HepG2. The series can be described thus: Drug metabolism in human HepG2 cells assessed as compound triphosphate level per 10^6 cells at 10 uM after 24 hrs by reversed-phase HPLC analysis. The class given is ADME, cell-based. As to conditions: hepg2, 24 h. In short, it runs like this: as §1
Series [25] can be described thus: Cytotoxicity against human HepG2 cells at 2 uM after 48 hrs. The class given is cell-based. As to conditions: read-out: INH. The essentials:
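HepG2 cells were preincubated 24 h with 3 μM 3-deazauridine, then exposed for a second 24 h to 3 μM deazauridine plus 2 μM tritiated test nucleoside. Read-out was inhibition of HepG2 cell growth over the 48 h.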

For series [26], the system named is HepG2. The series can be described thus: Drug metabolism in human HepG2 cells assessed as compound diphosphate level per 10^6 cells at 10 uM after 18 hrs by reversed-phase HPLC analysis. The settings on record: hepg2, 18 h. The class given is ADME, cell-based. The essentials: as §1
Series [27] deals with Hepatitis B virus. The series can be described thus: Inhibition of HBV DNA polymerase at 1 uM.
Series [28] is described as follows: Half life in human HepG2 cells by HPLC analysis. The class given is ADME, cell-based. In short, it runs like this:
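HepG2 cells (1.5 × 10^6/well) were loaded 24 h with 10 μM [3H]-labelled nucleoside, washed three times and chased in drug-free medium. Cells were harvested at intervals, then counted and methanol-extracted. Mono-, di- and triphosphates were quantified by radio-HPLC. t1/2 was calculated as 0.693/κ, where κ is the terminal slope of a semilog plot of intracellular phosphate level versus time.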

Series [29] can be described thus: Cytotoxicity against human HepG2 cells. The series is classed as cell-based. As to conditions: read-out: CD50 (the source's name).

`O=c1nc(NO)ccn1[C@@H]1C=C[C@H](CO)O1`: the EC50 in series [1] amounted to 30 nM. For the same compound, the Stability in [2] is 1.3 pmol; in series [3], 5.6 pmol; in series [4] it was 2.3 pmol; in series [5], 7.3 pmol; in series [6], 4 pmol; in series [7], 11.5 pmol. The Stability in [8] came out at 0.5 pmol; in series [9] it was 4.4 pmol; in series [10], 1.3 pmol; in [11], 11.5 pmol; in [12] it was 4.5 pmol; in [13] it was 22.6 pmol. The Stability in series [14] was found to be 6.6 pmol; in series [15], 9.8 pmol; in series [16] it was 43.5 pmol; in series [17], 1.1 pmol; in [18] it was 5.3 pmol; in series [19] it was 3.1 pmol. Moreover, the Stability came out at 10.4 pmol in series [20]; 3.8 pmol in series [21]; 15.2 pmol in series [22]; 5.3 pmol in series [23]; 19.4 pmol in [24]; 30.3 pmol in [26]. The cytotoxicity at 48 h, 2 µM in [25] is 11%.
In the case of `O=c1nc(NO)ccn1[C@@H]1C=C[C@H](COP(=O)(O)OP(=O)(O)OP(=O)(O)O)O1`, the inhibition (usually the relative decrease from the control value, in per cent) in series [27] was 90%. For the same compound, the half-life – broadly, how long it takes for the measured level to halve – in series [28] was 1780 min.
As for `O=c1nc(NO)ccn1[C@@H]1C=C[C@H](COP(=O)(O)OP(=O)(O)O)O1`, the half-life in [28] is 1120 min.
Regarding `Nc1ccn([C@@H]2C=C[C@H](CO)O2)c(=O)n1`, the CC50 in series [29] was found to be 20 µM.
